What was measured:
Pax2 [1] = biological target: Pax2 (Mus musculus, UniProt P32114); assay type: cell-based; conditions: for Fold reduction (FR) of luminescence relative to vehicle treated Pax2 transfected PRS4-Luc cells: at 1.56 μM
Pax5 = Pax5 (Homo sapiens, UniProt Q02548); assay: PRS4-Luc luciferase reporter assay, Pax5 activation; assay type: cell-based; conditions: compared with Pax2
Pax8 = Pax8 (Homo sapiens, UniProt Q06710); assay: PRS4-Luc luciferase reporter assay, Pax8 activation; assay type: cell-based; conditions: compared with Pax2
Pax8, sequence (Q06710 whole entry, species assumed): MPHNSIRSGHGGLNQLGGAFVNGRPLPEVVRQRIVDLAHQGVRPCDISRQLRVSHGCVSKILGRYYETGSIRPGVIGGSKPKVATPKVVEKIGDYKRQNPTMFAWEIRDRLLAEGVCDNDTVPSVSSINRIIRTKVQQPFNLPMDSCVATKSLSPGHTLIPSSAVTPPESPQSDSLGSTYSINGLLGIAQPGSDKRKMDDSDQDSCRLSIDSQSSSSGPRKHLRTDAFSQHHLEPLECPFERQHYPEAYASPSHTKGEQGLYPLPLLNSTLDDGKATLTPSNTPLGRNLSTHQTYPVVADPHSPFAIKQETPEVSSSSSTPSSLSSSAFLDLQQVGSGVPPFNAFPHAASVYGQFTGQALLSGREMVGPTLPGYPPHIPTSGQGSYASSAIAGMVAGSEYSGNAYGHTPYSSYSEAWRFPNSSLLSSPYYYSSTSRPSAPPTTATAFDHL

BRE-Luc cells = assay: BRE-Luc counter screen; assay type: cell-based, human; conditions: for Selectivity in PRS4-Luc cells over BRE-Luc cells: 8-point titration, fresh powder, duplicate
Outline: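 Clonal HEK293 cells with an integrated BRE-Luc reporter, kept in DMEM with 10% FBS at 37°C and 5% CO2, were prepared like the PRS4-Luc cells. 6 × 10^3 cells/well (384-well) went onto plates pre-dosed with test compound or DMSO, in 8-point titrations in duplicate from fresh powder. Plates were incubated overnight, then Steady-Glo was added and luminescence read.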

[2] = Microsomal stability assay with NADPH-fortified mouse liver microsomes; assay type: in vitro ADME; conditions: for Half-life estimation in mouse liver microsomes: 1 μM compound, NADPH fortified, 5-60 min
Outline: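 1μM test compound was incubated with 200μg pooled mouse liver microsomes in phosphate buffer (3.3mM MgCl2) with 4mg NADPH. Samples taken at 5, 10, 15, 30, 45 and 60 minutes were quenched with cold acetonitrile. After protein precipitation, supernatants were analyzed by LC/MS/MS and percent remaining plotted over time. Verapamil served as the high-clearance control.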

[3] = In vivo pharmacokinetics, plasma clearance in mice; set-up: species or system mouse
Outline: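 Mice got one dose of test compound formulated at 3mg/mL in PBS with 20% DMSO and 50% PEG-400, given intravenously (5 mg/kg) or orally (15 mg/kg). Blood was drawn at 0.5, 2, 4 and 7 h and plasma isolated by centrifugation. Compound was measured by LC-MS/MS and plasma concentration plotted semi-logarithmically against time.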

Pax2 expressing RCC = assay: Phospho-histone H3 immunoblot; assay type: cell-based, human; conditions: 24 hours, vs vehicle
Outline: (§1)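 Human RCC or SKOV-3 cells (RPMI 1640, 10% FBS) or HEK293 cells (DMEM, 10% FBS) were seeded at 5.0 × 10^4 cells/well and attached overnight. Cells had 24 h of increasing test compound concentrations or DMSO. Lysates were boiled 5 min at 95°C in 2X SDS buffer, separated on 8% or 15% gels, transferred to PVDF at 4°C and probed for phospho-H3 (Ser10), total H3 and β-actin. Significance was by ANOVA with Dunnett's test versus vehicle.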

[4] = test system: ovarian carcinoma (SKOV-3) cells; assay: Phospho-histone H3 immunoblot in Pax2-negative SKOV-3 cells; assay type: cell-based, human; conditions: each concentration tested, 24 hours, vs vehicle (DMSO)
Outline: as §1

HEK293 cells = assay: Phospho-histone H3 immunoblot in HEK293 cells lacking Pax2; assay type: cell-based, human; conditions: increasing concentrations, 24 hours
Outline: as §1

Pax2-positive RCC cells = assay: Luciferase ATP; assay type: cell-based, human; conditions: each concentration tested, 18 hours
[5] = test system: Pax2-negative SKOV-3 cells; assay: Luciferase ATP; assay type: cell-based, human; conditions: only at 15 μM, tenfold the IC50, 18 hours
Cdh6 = assay: Immunoblot of Cdh6 and Pax2 protein in Pax2-positive RCC; assay type: cell-based, human; conditions: 24 hours
Outline: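 Pax2-positive human RCC cells grown in RPMI 1640 with 10% FBS were seeded at 5.0 × 10^4 cells/well, attached overnight, then exposed 24 h to increasing test compound concentrations or DMSO. Whole-cell lysates in 2X SDS buffer were run on SDS-PAGE, transferred to PVDF and probed for Cdh6, Pax2 and β-actin with ECL and film detection. Cdh6 densitometry was normalized to β-actin per lane.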

Avpr2 = assay: RT-PCR of Avpr2 expression in IMCD cells in high salt; assay type: cell-based, mouse; conditions: 5 μM, 500 mOsm/kg, 24 hours
[6] = test system: Pax2 binding site at the AVPR2 promoter; assay: ChIP at the AVPR2 promoter in IMCD cells in high salt; assay type: cell-based, mouse; conditions: 5 μM, high salt 24 hours
Outline: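 Mouse mIMCD3 cells in triplicate were pretreated 4 h with DMSO or 5 μM test compound (per figure legend). They were then kept 24 h in control medium or NaCl-supplemented medium (500 mOsm/kg), with or without compound. Chromatin immunoprecipitation was followed by real-time PCR with primers for the Pax2 binding site at the AVPR2 promoter. Antibodies included PTIP, H3K4me3 and RNA Pol II CTD.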

UTA1/3 = assay: RT-PCR of UTA1/UTA3 mRNA in IMCD cells in high salt; assay type: cell-based, mouse; conditions: 5 μM, high salt 24 hours
[7] = test system: Pax8 binding site at the Slc14a2 promoter; assay: ChIP at the Slc14a2 promoter and Pax8 western blot in IMCD cells in high salt; assay type: cell-based, mouse; conditions: 5 μM, high salt 24 hours
Pax proteins = assay: Phosphorylation of Pax proteins in cell systems; assay type: cell-based; conditions: Fig. S2
Pax2, Pax8, PTIP = assay: Western blot of Pax2, Pax8 and PTIP protein levels in IMCD cells; assay type: cell-based, mouse; conditions: 5 μM, mIMCD cells
Outline: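 Mouse IMCD cells were cultured 24 h in normal or high-salt medium with DMSO or 5 μM test compound. Lysates were western blotted for Pax2, Pax8 and PTIP.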

Pax2 [8] = conditions: at 10 μM; ref Grimley et al., 2017; cited from earlier work

Pax2 (Mus musculus, UniProt P32114), sequence (P32114 1-391 isoform P32114-2): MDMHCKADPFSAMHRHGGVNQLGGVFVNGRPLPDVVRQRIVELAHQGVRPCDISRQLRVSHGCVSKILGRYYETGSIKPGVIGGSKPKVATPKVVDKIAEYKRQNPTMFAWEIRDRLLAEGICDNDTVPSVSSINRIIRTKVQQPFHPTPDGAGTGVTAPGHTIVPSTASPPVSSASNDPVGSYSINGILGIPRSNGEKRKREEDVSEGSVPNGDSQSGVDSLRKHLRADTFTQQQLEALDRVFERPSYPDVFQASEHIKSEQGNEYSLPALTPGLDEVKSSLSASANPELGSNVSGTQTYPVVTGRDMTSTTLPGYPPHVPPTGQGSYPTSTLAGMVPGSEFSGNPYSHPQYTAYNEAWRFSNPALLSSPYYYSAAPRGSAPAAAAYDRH
Pax5, sequence (Q02548 whole entry, species assumed): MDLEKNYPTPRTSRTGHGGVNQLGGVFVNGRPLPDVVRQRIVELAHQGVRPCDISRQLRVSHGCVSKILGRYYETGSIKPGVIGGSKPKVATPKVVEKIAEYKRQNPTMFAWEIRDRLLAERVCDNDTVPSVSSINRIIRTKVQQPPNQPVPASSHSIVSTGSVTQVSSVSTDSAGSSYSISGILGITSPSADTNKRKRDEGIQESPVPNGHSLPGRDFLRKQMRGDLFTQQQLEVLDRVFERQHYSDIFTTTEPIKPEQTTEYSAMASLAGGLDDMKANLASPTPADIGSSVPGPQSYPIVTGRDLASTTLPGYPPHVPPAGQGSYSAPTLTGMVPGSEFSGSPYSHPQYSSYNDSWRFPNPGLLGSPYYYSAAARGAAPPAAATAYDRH

SMILES	Fold reduction (FR) of luminescence relative to vehicle treated Pax2 transfected PRS4-Luc cells (Pax2 [1])	Selectivity in PRS4-Luc cells over BRE-Luc cells (BRE-Luc cells)	Half-life estimation in mouse liver microsomes [2] [min]	Increased Avpr2 expression in response to high salt (Avpr2)	Histone H3K4me3 and RNA PolII recruitment at the AVPR2 promoter (ChIP) [6]	Increased Pax2 binding to the Avpr2 promoter in high salt (ChIP) [6]	Recruitment of PTIP at the AVPR2 promoter (ChIP) [6]	Increased UTA1/3 mRNA expression in high salt (UTA1/3)	Increased H3K4me3 and PolII binding at the Slc14a2 promoter (ChIP) [7]	Pax8 protein levels or binding to the Slc14a2 promoter [7]	Recruitment of PTIP and the H3K4 methyltransferase complex at the Slc14a2 promoter (ChIP) [7]	Pax2, Pax8, or PTIP protein levels (Pax2, Pax8, PTIP)	also measured
Cc1ccc(C)c(N2CCN(c3c(C)c(C)nc4ncnn34)CC2)c1 [BG-1]	0.58	selective activity	7.89	significantly inhibited	prevented	no effect	inhibited	significantly inhibited	prevent	no effect	inhibit	did not affect	Change of IC50 of BG1 in combination with EG1 (Pax2 [1]; fixed 10 μM EG1, Prs4-Luc reporter cells, Fig. S3): reduce the IC50; Inhibition of Pax5 activation of the PRS4-Luc reporter (Pax5): similarly inhibited; Inhibition of Pax8 activation of the PRS4-Luc reporter (Pax8): similarly inhibited; Stability in vivo, rank among the three compounds ([3]; IV 5 mg/kg or PO 15 mg/kg, plasma 0.5-7 h): most stable compound in vivo; Rate of plasma clearance compared to the other two compounds ([3]; intravenous 5 mg/kg single dose): lowest rate of clearance; pHH3 levels (Pax2 expressing RCC; 1.5 μM): significant reduction; pHH3 levels (Pax2 expressing RCC; 15 μM): significant reduction; pHH3 levels [4]: no significant change; pHH3 levels (HEK293 cells): did not significantly change; Percentage of viable cells (ATP luminescence) (Pax2-positive RCC cells): significantly and dose-dependently lowered; Metabolically active cells (ATP luminescence) [5]: significant drop; Cdh6 protein levels (Cdh6; 1.5 μM): significant reduction; Pax2 protein levels (Cdh6; 1.5 μM): no effect; Pax2 protein levels (Cdh6; 15 μM): also reduced; Effect on the phosphorylation of Pax proteins (Pax proteins): could not determine any discernible effects
Cc1nc2ncnn2c(N2CCN(c3ccc(Cl)cc3)CC2)c1C [BG-2]	0.78	selective activity	46.24	significantly inhibited	prevented	no effect	inhibited	significantly inhibited	prevent	no effect	inhibit	did not affect	Stability in vitro, rank among the three compounds ([2]; mouse liver microsomes): most stable in vitro
CCc1c(C)nc2ncnn2c1Nc1ccc(Cl)cc1 [BG-3]	0.82	selective activity	25.39	–	–	–	–	–	–	–	–	–	Signs of cytotoxicity in counter screen (BRE-Luc cells; PRS4-Luc and BRE-Luc cells, up to 50 μM): did not indicate signs of cytotoxicity
COc1ccccc1C(=O)Nc1ccc(C(=O)Nc2ccccc2C(=O)O)cc1 [EG1]	–	–	–	–	–	–	–	–	–	–	–	–	Maximal inhibition of Pax2 (Pax2 [8]): approximately 50%
